From PubChem BioAssay
Rows were chosen to be rich in hits. Some 2.9% of all compounds tested hit in one or more screens of this group.
CRFBP-R2 block: antagonists of CRF-BP/CRF-R2 complex, primary screen, cell-based, HEK293, calcium dye fluorescence, uHTS. CRF-induced calcium fluorescence. inhibition, % at 11.8 µM. 350,000 compounds, 0.59% hits. AID 588475, 2011;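 active = inhibition of the ligand-induced calcium signal above about 50% at the single tested concentration, limit read from the data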
CRFBP-R2 agonist: agonists of CRF-BP/CRF-R2 complex, primary screen, cell-based, HEK293, calcium dye fluorescence, uHTS | CRF-binding protein / CRF receptor 2 complex (human) | calcium dye fluorescence (FLIPR); percent of saturating CRF peptide response | activation, % at 13.2 µM | 350,000 compounds, 0.46% hits;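 active = activation of at least 50%, plus an integration ratio under a set limit after plate pattern correction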;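 also: plate controls were neutral control wells without compound for no effect and CRF at EC100 for full effect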
CendR NRP1 mod: modulators of CendR peptide binding to NRP-1, primary screen, biochemical, fluorescence polarization, uHTS; inhibition, % at 25 µM; 360,000 compounds, 0.85% hits; FAM-RPARPAR peptide binding to NRP-1;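 active = inhibition or corrected inhibition above about 18%, plus a signal ratio from 0.5 to 1.5, limit read from the data, passing the limit was not always enough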
KLK7 zymogen act: proKLK7 zymogen activators, primary screen, biochemical, fluorescence intensity; 370,000 compounds, 0.9% hits; AID 652039, 2013; purified proKLK7, EDANS-DABCYL substrate fluorescence; 100% is mature enzyme control, 0% vehicle; Kallikrein-7 (Homo sapiens), P49862; activation, % at 7 µM;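 active = activation above the mean of all tested compounds plus 3 SD, computed per campaign excluding outliers beyond control limits, cut at about 13% in these data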
Target sequence (P49862 whole entry, looked up): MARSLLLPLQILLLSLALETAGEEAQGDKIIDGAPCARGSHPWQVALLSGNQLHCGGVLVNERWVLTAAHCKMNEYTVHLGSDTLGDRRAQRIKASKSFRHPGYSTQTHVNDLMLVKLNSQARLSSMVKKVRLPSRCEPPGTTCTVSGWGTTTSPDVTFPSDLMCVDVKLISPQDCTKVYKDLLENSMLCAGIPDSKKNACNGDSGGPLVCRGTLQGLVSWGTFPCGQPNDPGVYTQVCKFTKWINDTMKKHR
Tn7 DDE FP: inhibitors of Tn7 peptide binding to fibrin DD(E), primary screen, biochemical, fluorescence polarization, human fibrin, Tn7 probe; Fibrinogen beta chain (Homo sapiens), P02675; FP displacement of FITC-Tn7 peptide from fibrin DD(E); 0% = median of compound wells per plate; inhibition, % at 8.3 µM; 370,000 compounds, 0.13% hits;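 active = inhibition above the mean of compounds falling within the control limits plus 3 SD of them, cut at about 14% in these data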;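 also: 0% = plate median of compound wells and 100% = 10 µM Aha-Tn7 peptide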
Target sequence (P02675 whole entry, looked up): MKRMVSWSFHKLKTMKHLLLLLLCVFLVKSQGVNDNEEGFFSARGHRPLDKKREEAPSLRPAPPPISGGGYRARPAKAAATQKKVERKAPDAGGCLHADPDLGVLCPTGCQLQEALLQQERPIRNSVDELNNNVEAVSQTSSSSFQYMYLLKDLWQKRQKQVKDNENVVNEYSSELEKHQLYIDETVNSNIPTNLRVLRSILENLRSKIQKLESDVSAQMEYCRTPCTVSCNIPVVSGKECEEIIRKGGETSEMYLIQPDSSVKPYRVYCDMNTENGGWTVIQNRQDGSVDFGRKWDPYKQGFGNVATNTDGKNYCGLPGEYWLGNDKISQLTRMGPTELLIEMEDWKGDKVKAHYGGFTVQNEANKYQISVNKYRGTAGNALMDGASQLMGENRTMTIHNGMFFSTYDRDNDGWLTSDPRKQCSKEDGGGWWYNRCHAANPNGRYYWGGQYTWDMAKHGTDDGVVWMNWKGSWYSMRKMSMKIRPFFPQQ
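Assay system: Fibrin-DD(E) protein isolated from polymerized human fibrin clots; read-out basis: percent inhibition; medium: Tris/NaCl/CaCl2 buffer, pH 7.8; signal: FP measurement; incubation: 10 min plus 3 h, room temperature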
Tn6 DDE FP: inhibitors of Tn6 peptide binding to fibrin DD(E), primary screen, biochemical, fluorescence polarization, human fibrin, Tn6 probe; Fibrin DD(E) TRITC-Tn6 fluorescence polarization displacement; inhibition, % at 8.3 µM; 370,000 compounds, 0.21% hits; AID 720509, 2013;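 active = inhibition above a per-campaign cutoff: mean of compounds within control limits plus 3 SD, cut at about 15% in these data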;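 also: 0% = median of all compound wells on the plate and 100% = blocking peptide control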
Tn6 DDE ctr: DD(E)-Tn6 binding inhibition, counter-screen; inhibition, % at 8.3 µM; Fibrin DD(E), TRITC-Tn6 fluorescence polarization displacement; 0% = median of compound wells, not DMSO; shares compounds with Tn6 DDE FP; 680 compounds, 2% hits;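 active = inhibition above the mean of test compounds lying between the control limits plus 3 SD of those, cut at about 14% in these data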;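 also: 0% = median of compound wells and 100% = wells with Aha-Tn7 blocking peptide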
Tn6 DDE conf: inhibitors of Tn6 peptide binding to fibrin DD(E), confirmation, biochemical, fluorescence polarization, human fibrin, Tn6 probe; inhibition, % at 8.3 µM; shares compounds with Tn6 DDE FP; 680 compounds, 10% hits; AID 720631, 2013; FP displacement of TRITC-Tn6 peptide from DD(E); 0% = per-plate median of test wells;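 active = inhibition above the mean of compounds lying within the control limits plus 3 SD, cut at about 16% in these data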;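 also: 100% = high control wells holding a competing inhibitor peptide at 10 µM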
* = called active by the depositor; nt = no result shown; ! = not confirmed by another sample.

SMILES	CRFBP-R2 block	CRFBP-R2 agonist	CendR NRP1 mod	KLK7 zymogen act	Tn7 DDE FP	Tn6 DDE FP	Tn6 DDE ctr	Tn6 DDE conf
Cc1ccc(C)c(Cn2nnc3c(=O)[nH]c(C4CCN(S(=O)(=O)c5ccc(S(=O)(=O)NC6CC6)cc5)CC4)nc32)c1	-5.6	2.5	8.0	0.4	-2.2	18.5*	6.3	6.4
COc1ccc(-n2c(COc3ccccc3)nnc2SCc2nc3ccccc3[nH]2)cc1	nt	nt	nt	0.1	5.4	18.5*	-1.7	-9.2
O=C1OC(c2ccccc2)(c2ccccc2)c2ccsc21	49.8	-1.3	4.5	-0.6	-2.9	16.2*	-2.2	-12.6
O=C(O)c1ccc(CSc2nnc(SCc3ccccc3)s2)cc1	24.2	-1.5	10.8	-0.2	-0.6	4.9	nt	nt
COc1ccc2c(c1OC)C(=O)OC2CC(=O)c1ccc(O)c(O)c1 (stereo not drawn)	21.2	-0.7	-38.8	0.5	-2.3	-3.5	nt	nt
CCc1ccc(CCNC(=O)OC2CC3CC2[C@H]2CCCCN2C3)cc1 (stereo partly drawn)	nt	nt	nt	-0.4	-2.8	5.4	nt	nt
CO/N=C(\CCC(=O)O)c1cccs1	-2.1	-1.5	9.7	0.1	5.5	16.2*	0.2	-3.8
CC(C)(C)OC(=O)N1CCC(N[C@@H](Cc2ccccc2)C(=O)NCCc2c[nH]c3ccccc23)(C(=O)NC2CCCCC2)CC1	nt	nt	nt	nt	-3.7	1.8	nt	nt
CCOC(=O)c1cccc(NC(=O)CN(C)S(=O)(=O)c2ccc(Br)s2)c1	nt	nt	nt	-0.9	1.6	-4.2	nt	nt
CCCCC(=O)N(Cc1ccccc1)c1ccccc1C(=O)Nc1cc(OC)ccc1OC	nt	nt	nt	0.2	0.8	1.5	nt	nt
O=C(NC(Cc1cccc(F)c1)C(=O)O)C1CCCCC1 (stereo not drawn)	3.8	0.0	-2.2	0.0	-2.6	15.9*	-1.9	-6.1
COc1ccc(/C=C/C(=O)O)cc1Cl	16.5	-0.8	0.3	0.7	-1.5	4.0	nt	nt
COc1ccc(C(=O)CSc2nnc(-c3cccnc3)n2-c2ccc(C)cc2)cc1	nt	nt	nt	-0.8	-0.2	2.3	nt	nt
Cc1ccc2[nH]c(=O)c(-c3noc(C(C)C)n3)cc2c1	-6.6	0.3	0.2	1.3	-2.4	17.2*	-0.8	-5.0
CC(NC(=O)Nc1ccc(O)cc1)(C(F)(F)F)C(F)(F)F	-7.2	1.1	8.0	-0.3	-1.1	29.1*	-6.2	-6.7
CCN(CC)C(=O)c1ccc(-c2cccs2)s1	8.2	-1.8	1.4	-0.1	-7.4	3.3	nt	nt
CN(C)c1cccc(/C=C2\CC3(OC(=O)c4ccco4)CCCN2C3)c1 (stereo not drawn)	nt	nt	nt	0.4	0.8	-2.2	nt	nt
O=S(=O)(c1ccccc1)c1cnn(-c2ccccc2)c1-c1ccc(Cl)cc1	10.4	3.2	6.8	0.4	4.0	16.1*	3.5	-6.2
C/C(O)=C/c1nc2ccccc2[nH]c1=O	-28.6	4.0	-1.0	0.1	1.8	4.1	nt	nt
Cc1ccc(-c2cc(C(=O)N=Nc3c(O)[nH]c4ccccc34)[nH]n2)cc1C	nt	nt	nt	0.3	-7.7	7.9	nt	nt
COC(=O)[C@]12C[C@H](CC(=O)NCCCN3CCCC3=O)C(=O)N(Cc3ccccc3)C1=C[C@H](COCc1ccccc1)O[C@@H]2C	nt	nt	nt	0.1	-4.7	5.7	nt	nt
CC(=O)Nc1ccc2c(c1)C(C)(C)C(C)N2C (stereo not drawn)	21.0	27.9	nt	-0.5	-4.6	22.4*	2.4	7.0
Clc1cc(Cl)cc(CNC2CCC23CCCCC3)c1 (stereo not drawn)	nt	nt	nt	nt	5.3	-5.6	nt	nt
COc1ccc(S(=O)(=O)N(C)C[C@@H]2Oc3c(NC(=O)Nc4ccccc4)cccc3C(=O)N([C@@H](C)CO)C[C@H]2C)cc1	nt	nt	nt	nt	4.9	-3.3	nt	nt
Oc1ccc(N2CCN(C(=S)NCCc3ccccc3)CC2)cc1	-23.4	-1.8	12.7	0.5	-5.5	16.5*	8.4	11.9
SMILES	CRFBP-R2 block	CRFBP-R2 agonist	CendR NRP1 mod	KLK7 zymogen act	Tn7 DDE FP	Tn6 DDE FP	Tn6 DDE ctr	Tn6 DDE conf
Cc1c(C(=O)N2CCCCC2)oc2ccccc12	1.8	-0.5	14.1	-0.8	-5.3	3.0	nt	nt
CC1(C)Cc2c(sc(NC(=O)COc3ccc(Cl)cc3)c2C#N)C(C)(C)N1	-2.8	-0.7	-6.8	nt	nt	nt	nt	nt
N#C/C(=C\c1cccnc1)C(=O)Nc1ccc(O)cc1F	1.6	-1.4	-1.2	0.0	0.3	49.4*	-1.8	-1.1
COC1=CC(=O)OC(c2ccc(C(F)(F)F)cc2)C1 (stereo not drawn)	nt	nt	25.6*	-0.4	8.9	16.0*	1.1	-5.0
CCN(Cc1ccccc1)C(=O)CN1C(=O)COc2ccc(S(=O)(=O)N3CCCCCC3)cc21	7.2	0.6	-6.0	-1.1	5.0	0.9	nt	nt
CC(C)(C)CCN1CCC[C@H](NC(=O)COc2ccc(F)c(Cl)c2)C1	nt	nt	nt	nt	-6.3	6.7	nt	nt
O=C(c1ccc2c(c1)OCO2)N1CCC(Oc2cccnc2)CC1	nt	nt	nt	0.3	4.5	5.7	nt	nt
COc1ccccc1N(O)C1CC(=O)N(c2ccc(F)cc2)C1=O (stereo not drawn)	1.6	1.7	-1.6	6.3	7.1	-8.1	nt	nt
O=S(=O)(c1ccc(F)cc1)N1CN(Cc2ccco2)c2nc3ccccc3nc21	-13.5	11.9	-70.1	0.2	-1.7	36.3*	-6.5	-3.2
COC(=O)c1cc(NC(=O)Cc2coc3cc(OC)ccc23)cc(C(=O)OC)c1	5.6	-0.4	-10.6	0.1	-7.1	-17.2	nt	nt
CC(=O)C1=C(C)Nc2ncnn2C1c1ccccc1OCc1ccccc1 (stereo not drawn)	-6.2	-0.4	-9.0	-0.2	6.0	18.4*	2.8	2.2
CCN1CC=C2C(C1)C(c1ccc(Cl)s1)C(C#N)=C(N)C2(C#N)C#N (stereo not drawn)	-20.2	43.5	50.2	-1.2	3.1	15.8*	-1.5	-2.8
